Reference: ChEMBL document CHEMBL3616366, “Design, synthesis and biological activity of new amides derived from 3-methyl-3-phenyl-2,5-dioxo-pyrrolidin-1-yl-acetic acid” (Eur J Med Chem, 2015)
The source made the active and inactive calls.

Assays:
[1] = tested on: Mus musculus; experiment: Antinociceptive activity in albino CD-1 mouse assessed as reduction in licking and biting time during phase 2 at 114.68 mg/kg, ip administered 30 mins prior to formalin challenge measured between 25.0 to 30.0 mins relative to control; type: functional; set-up: scale not given: the % may be the effect or the level left
[2] = tested on: Mus musculus; experiment: Neurotoxicity in albino CD-1 mouse assessed as motor performance by measuring time spent in chimney at 114.68 mg/kg, ip administered 30 mins prior to chimney test (reference value: 6.29 +/- 2.48 sec); type: toxicity, organism-based; conditions: in vivo
[3] = organism: Rattus norvegicus; experiment: Displacement of [3H]BTX from voltage-sensitive sodium channel site2 in rat cerebral cortex at 100 uM measured after 60.0 mins by scintillation counting; type: tissue-based
[4] = tested on: Mus musculus; experiment: Anticonvulsant activity in albino CD-1 mouse assessed as protection against maximal electroshock-induced seizure at 30 to 300 mg/kg, ip measured after 0.5 hrs; type: functional; conditions: CD-1, ip, read-out: MED
In short: (§1)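 Male CD-1 mice (16–26 g), compound suspended in 0.5% methylcellulose/water, i.p. at 30, 100, 300 mg/kg; four mice per group, each used once. Electroconvulsion by electrical stimulus 0.2 s at 50 Hz; protection scored at 0.5 and 2 h. Value is minimum dose showing activity.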

[5] = tested on: Mus musculus; experiment: Anticonvulsant activity in albino CD-1 mouse assessed as protection against maximal electroshock-induced seizure at 30 to 300 mg/kg, ip measured after 2.0 hrs; type: functional; conditions: for minimal effective dose: CD-1, ip, read-out: MED; in short: as §1
[6] = tested on: Mus musculus; experiment: Anticonvulsant activity in albino CD-1 mouse assessed as protection against subcutaneous pentylenetetrazole-induced seizure at 30 to 300 mg/kg, ip measured after 0.5 hrs; type: functional
In short: (§2)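 Male CD-1 mice given compound i.p. (0.5% methylcellulose suspension) at 30, 100, 300 mg/kg, four per group; pentylenetetrazole 85 mg/kg s.c. at 0.5 or 2 h. Absence of clonic convulsions (≥5 s) over 30 min observation counts as protection. Minimum active dose reported.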

[7] = tested on: Mus musculus; experiment: Anticonvulsant activity in albino CD-1 mouse assessed as protection against subcutaneous pentylenetetrazole-induced seizure at 30 to 300 mg/kg, ip measured after 2.0 hrs; type: functional; in short: as §2
[8] = tested on: Mus musculus; experiment: Neurotoxicity in albino CD-1 mouse assessed as motor impairment at 30 to 300 mg/kg mg/kg, ip measured after 0.5 hrs by rotarod test; type: toxicity, organism-based; conditions: in vivo
In short: (§3)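 Rotarod in male CD-1 mice at 0.5 and 2 h after i.p. 30, 100 or 300 mg/kg (methylcellulose suspension); motor impairment = inability to keep balance on rod turning at 10 rpm for at least 1 min. Minimum neurotoxic dose reported.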

[9] = tested on: Mus musculus; experiment: Neurotoxicity in albino CD-1 mouse assessed as motor impairment at 30 to 300 mg/kg mg/kg, ip measured after 2 hrs by rotarod test; type: toxicity, organism-based; conditions: in vivo; in short: as §3
[10] = tested on: Mus musculus; experiment: Anticonvulsant activity in ip dosed albino CD-1 mouse assessed as protection against maximal electroshock-induced seizure; type: functional; conditions: CD-1, ip
In short: (§4)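 Quantitative work at time of peak effect previously estimated in screening; groups of six mice given various i.p. doses until ≥3 points within 10–90% seizure protection (MES or scPTZ) or minimal motor impairment on rotarod (10 rpm, failure to hold ≥1 min).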

[11] = tested on: Mus musculus; experiment: Anticonvulsant activity in ip dosed albino CD-1 mouse assessed as protection against subcutaneous pentylenetetrazole-induced seizure; type: functional; in short: as §4
[12] = tested on: Mus musculus; experiment: Anticonvulsant activity in ip dosed albino CD-1 mouse assessed as protection against maximal electroshock-induced seizure measured as time to peak effect; type: functional; in short: as §4
[13] = tested on: Mus musculus; experiment: Anticonvulsant activity in ip dosed albino CD-1 mouse assessed as protection against subcutaneous pentylenetetrazole-induced seizure measured as time to peak effect; type: functional; in short: as §4
[14] = Neurotoxicity in ip dosed albino CD-1 mouse assessed as motor impairment by rotarod test; type: toxicity, organism-based; conditions: in vivo; in short: as §4
[15] = Protective index, ratio of TD50 for neurotoxicity in ip dosed albino CD-1 mouse to ED50 for anticonvulsant activity in ip dosed maximal electoshock-induced seizure albino CD-1 mouse model; type: toxicity, organism-based; conditions: in vivo, read-out: Ratio TD50/ED50
In short: (§5)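 Protective index computed as TD50 (rotarod) divided by ED50 (MES or scPTZ), both from probit analysis on groups of six i.p.-dosed mice.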

[16] = Protective index, ratio of TD50 for neurotoxicity in ip dosed albino CD-1 mouse to ED50 for anticonvulsant activity in ip dosed subcutaneous pentylenetetrazole-induced seizure albino CD-1 mouse model; type: toxicity, organism-based; conditions: in vivo, read-out: Ratio TD50/ED50; in short: as §5
[17] = tested on: Mus musculus; experiment: Antinociceptive activity in albino CD-1 mouse assessed as reduction in licking and biting time during phase 1 at 114.68 mg/kg, ip administered 30 mins prior to formalin challenge relative to control; type: functional; set-up: scale not given: the % may be the effect or the level left
[18] = tested on: Mus musculus; experiment: Antinociceptive activity in albino CD-1 mouse assessed as reduction in licking and biting time during phase 2 at 114.68 mg/kg, ip administered 30 mins prior to formalin challenge measured between 15.0 to 30.0 mins relative to control; type: functional; set-up: scale not given: the % may be the effect or the level left
[19] = tested on: Mus musculus; experiment: Antinociceptive activity in albino CD-1 mouse assessed as reduction in licking and biting time during phase 2 at 114.68 mg/kg, ip administered 30 mins prior to formalin challenge measured between 15.0 to 20.0 mins relative to control; type: functional; set-up: scale not given: the % may be the effect or the level left
[20] = tested on: Mus musculus; experiment: Neurotoxicity in albino CD-1 mouse assessed as motor performance by measuring time spent in chimney at 104.11 mg/kg, ip administered 2.0 hrs prior to chimney test (reference value: 6.29 +/- 2.48 sec); type: toxicity, organism-based; conditions: in vivo
[21] = tested on: Mus musculus; experiment: Anticonvulsant activity in ip dosed albino CD-1 mouse assessed as protection against 6 Hz current-induced seizure measured after 0.5 hrs; type: functional; conditions: CD-1, ip, read-out: MED
In short: (§6)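 6-Hz psychomotor test: corneal stimulation 32 mA, 0.2 ms monopolar rectangular pulses at 6 Hz for 3 s, mice restrained then released to observation cage. Protected if normal exploratory behaviour resumes within 10 s. Doses 30, 100, 300 mg/kg i.p.; read at 0.5 and 2 h; minimum active dose.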

[22] = tested on: Mus musculus; experiment: Anticonvulsant activity in ip dosed albino CD-1 mouse assessed as protection against 6 Hz current-induced seizure measured after 2.0 hrs; type: functional; in short: as §6
[23] = tested on: Mus musculus; experiment: Antinociceptive activity in albino CD-1 mouse assessed as reduction in licking and biting time during phase 1 at 104.11 mg/kg, ip administered 2.0 hrs prior to formalin challenge relative to control; type: functional; set-up: scale not given: the % may be the effect or the level left
[24] = tested on: Mus musculus; experiment: Antinociceptive activity in albino CD-1 mouse assessed as reduction in licking and biting time during phase 2 at 104.11 mg/kg, ip administered 2.0 hrs prior to formalin challenge measured between 15.0 to 30.0 mins relative to control; type: functional; set-up: scale not given: the % may be the effect or the level left
[25] = tested on: Mus musculus; experiment: Antinociceptive activity in albino CD-1 mouse assessed as reduction in licking and biting time during phase 2 at 104.11 mg/kg, ip administered 2.0 hrs prior to formalin challenge measured between 15.0 to 20.0 mins relative to control; type: functional; set-up: scale not given: the % may be the effect or the level left
[26] = tested on: Mus musculus; experiment: Antinociceptive activity in albino CD-1 mouse assessed as reduction in licking and biting time during phase 2 at 104.11 mg/kg, ip administered 2.0 hrs prior to formalin challenge measured between 20.0 to 25.0 mins relative to control; type: functional; set-up: scale not given: the % may be the effect or the level left
[27] = tested on: Mus musculus; experiment: Antinociceptive activity in albino CD-1 mouse assessed as reduction in licking and biting time during phase 2 at 97.51 mg/kg, ip administered 30 mins prior to formalin challenge measured between 25.0 to 30.0 mins relative to control; type: functional; set-up: scale not given: the % may be the effect or the level left
[28] = tested on: Mus musculus; experiment: Neurotoxicity in albino CD-1 mouse assessed as motor performance by measuring time spent in chimney at 97.51 mg/kg, ip administered 30 mins prior to chimney test (reference value: 6.29 +/- 2.48 sec); type: toxicity, organism-based; conditions: in vivo
[29] = tested on: Salmonella typhimurium; experiment: Mutagenic activity in Salmonella typhimurium TA100 assessed as mutagenicity index at 40 ng/ml by Ames test; type: toxicity, organism-based; conditions: salmonella enterica subsp. enterica serovar typhimurium
In short: (§7)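 Ames TA100 liquid pre-incubation (minimal medium, 37 °C) and V. harveyi assay (BOSS medium, 30 °C); test at 40 ng/ml, triplicate. Mutagenic index = induced revertants / spontaneous revertants (DMSO control); M.I. ≥2 considered mutagenic.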

[30] = tested on: Vibrio harveyi; experiment: Mutagenic activity in Vibrio harveyi BB7 assessed as mutagenicity index at 40 ng/ml; type: organism-based; conditions: in vivo; in short: as §7
[31] = tested on: Vibrio harveyi; experiment: Mutagenic activity in Vibrio harveyi BB7XM assessed as mutagenicity index at 40 ng/ml; type: organism-based; conditions: in vivo; in short: as §7
[32] = tested on: Salmonella typhimurium; experiment: Antimutagenic activity in Salmonella typhimurium TA100 assessed as inhibition of nitroquinoline-N-oxide-induced revertant colonies by Ames test; type: functional, Salmonella enterica subsp. enterica serovar Typhimurium
In short: (§8)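 Revertants induced by 4-nitroquinoline-N-oxide (final 40 ng/ml) with versus without test compound; TA100 at 37 °C, V. harveyi strains at 30 °C in BOSS medium. Three independent repetitions; inhibition % = 100 − (R1/R2 × 100); 25–40% moderate, ≥40% strong.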

[33] = tested on: Vibrio harveyi; experiment: Antimutagenic activity in Vibrio harveyi BB7 assessed as inhibition of nitroquinoline-N-oxide-induced revertant colonies; type: functional; in short: as §8
[34] = tested on: Vibrio harveyi; experiment: Antimutagenic activity in Vibrio harveyi BB7XM assessed as inhibition of nitroquinoline-N-oxide-induced revertant colonies; type: functional; in short: as §8
[35] = tested on: Mus musculus; experiment: Antinociceptive activity in albino CD-1 mouse assessed as reduction in licking and biting time during phase 1 at 97.51 mg/kg, ip administered 30 mins prior to formalin challenge relative to control; type: functional; set-up: scale not given: the % may be the effect or the level left
[36] = tested on: Mus musculus; experiment: Antinociceptive activity in albino CD-1 mouse assessed as reduction in licking and biting time during phase 2 at 97.51 mg/kg, ip administered 30 mins prior to formalin challenge measured between 15.0 to 30.0 mins relative to control; type: functional; set-up: scale not given: the % may be the effect or the level left
[37] = tested on: Mus musculus; experiment: Antinociceptive activity in albino CD-1 mouse assessed as reduction in licking and biting time during phase 2 at 97.51 mg/kg, ip administered 30 mins prior to formalin challenge measured between 15.0 to 20.0 mins relative to control; type: functional; set-up: scale not given: the % may be the effect or the level left
[38] = tested on: Mus musculus; experiment: Antinociceptive activity in albino CD-1 mouse assessed as reduction in licking and biting time during phase 2 at 97.51 mg/kg, ip administered 30 mins prior to formalin challenge measured between 20.0 to 25.0 mins relative to control; type: functional; set-up: scale not given: the % may be the effect or the level left

inhibition [3]	SMILES	minimal effective dose [4]	MTC [8]	MTC [9]	ED50 [10]	Time [12]	Time [13]	TD50 [14]	selectivity ratio [15]	minimal effective dose [5]	MED [6]	MED [7]	minimal effective dose [21]	further results
56.1%	CC1(c2ccccc2)CC(=O)N(CC(=O)N2CCN(c3ccccc3F)CC2)C1=O (stereo not drawn)	100 mg/kg	300 mg/kg	300 mg/kg	115 mg/kg	0.5 h	0.5 h	302 mg/kg	2.64					Activity [1]: 81%; Time [2]: 6.5 s; MED [5]: inactive; minimal effective dose ([6]; CD-1, 0.5 h, read-out: MED): 100 mg/kg; minimal effective dose ([7]; CD-1, 2 h, read-out: MED): 300 mg/kg; ED50 [11]: 97.1 mg/kg; selectivity ratio [16]: 3.11; Activity [17]: 73.3%; Activity [18]: 87.1%; Activity [19]: 98%
	CC1(c2ccccc2)CC(=O)N(CC(=O)N2CCN(c3ccc(F)cc3)CC2)C1=O (stereo not drawn)	100 mg/kg	300 mg/kg	300 mg/kg	104 mg/kg	2 h	2 h	248 mg/kg	2.37	100 mg/kg	inactive	inactive	300 mg/kg	Time [20]: 6.14 s; minimal effective dose ([22]; CD-1, ip, read-out: MED): 300 mg/kg; Activity [23]: 60%; Activity [24]: 82.3%; Activity [25]: 95%; Activity [26]: 95%
44.6%	COc1ccccc1N1CCN(C(=O)CN2C(=O)CC(C)(c3ccccc3)C2=O)CC1 (stereo not drawn)	100 mg/kg	300 mg/kg	300 mg/kg	97.5 mg/kg	0.5 h	0.5 h	240 mg/kg	2.46	300 mg/kg	inactive	inactive	100 mg/kg	Activity [27]: 98%; Time [28]: 8.43 s; Activity_index [29]: 0.6; Activity_index [30]: 1.2; Activity_index [31]: 0.9; inhibition (INH) [32]: 42%; inhibition (INH) [33]: 45%; inhibition (INH) [34]: 51%; MED [22]: inactive; Activity [35]: 85.5%; Activity [36]: 99.3%; Activity [37]: 100%; Activity [38]: 100%
